Measured values: ChEMBL document CHEMBL4330067, “Synthesis and mechanistic studies of diketo acids and their bioisosteres as potential antibacterial agents” (Eur J Med Chem, 2019)
≈ marks a conversion by molar mass, not a printed value. Calls of active or inactive are those of the source. No cut-off for these calls is given here.

Key:
[1] = system: Mycobacterium tuberculosis; experiment: Inhibition of Mycobacterium tuberculosis methionine aminopeptidase 1C at 100 uM using Met-AMC as substrate relative to control
Outline: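 Purified MtMetAP1c (4 µM) in 50 mM Hepes pH 7.5 with 150 mM KCl and CoCl2 at three molar equivalents of enzyme. Substrate was L-Met-AMC at 50, 100 or 150 µM. Compounds came from 10 mM DMSO stocks. Percent inhibition was taken against the uninhibited control.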

Escherichia coli [2] = experiment: Antibacterial activity against Escherichia coli MROB11 at 512 ug/mL after 24 hrs by broth dilution assay relative to control; assay type: functional
Outline: (§1)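 Multidrug-resistant E. coli isolates in Luria broth, test range 8 to 1024 µg/mL (ciprofloxacin 0.49 to 63.3 µg/mL). Inoculum 10 µL of a 1000-fold diluted 0.1 OD600 culture, incubated overnight at 37 °C. OD read at 600 nm. % inhibition = (a−b)/a×100, with media and compound-colour blanks subtracted.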

Escherichia coli [3] = experiment: Antibacterial activity against Escherichia coli MRC24 after overnight incubation; assay type: functional; outline: as §1
Escherichia coli [4] = experiment: Antibacterial activity against Escherichia coli MRC17 after overnight incubation; assay type: functional; outline: as §1
Escherichia coli [5] = experiment: Synergistic antibacterial activity against Escherichia coli MRAE33 assessed as fractional inhibitory concentration index after 18 hrs in presence of ciprofloxacin by checkerboard method; assay type: functional
Outline: (§2)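 Checkerboard combination with ciprofloxacin in Mueller-Hinton broth: compound 1024 to 16 µg/mL crossed with ciprofloxacin 128 to 2 µg/mL. Inoculum 5×10⁵ CFU/mL suspension, 18 h at 37 °C. Fractional inhibitory concentration index derived from the combination.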

Enterococcus faecalis [6] = experiment: Inhibition of Enterococcus faecalis methionine aminopeptidase 1A at 100 uM using Met-AMC as substrate relative to control
Outline: (§3)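 Purified MetAP at 4 µM in 50 mM HEPES with 150 mM KCl and CoCl2 at 3 molar equivalents of enzyme. pH 7.5 for SpMetAP1a and EfMetAP1a, pH 8.0 for HsMetAP1b. Substrate L-Met-AMC at 50, 100 and 150 µM. Compounds (10 mM DMSO stocks) tested over 1 to 120 µM for % inhibition; Ki by Dixon method.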

Escherichia coli [7] = experiment: Synergistic antibacterial activity against Escherichia coli MRC17 assessed as ciprofloxacin MIC at 16 to 1024 ug/mL after 18 hrs by checkerboard method; assay type: functional; settings: MRC17, 18 h; outline: as §2
Escherichia coli [8] = experiment: Antibacterial activity against Escherichia coli MRA11 at 512 ug/mL after 24 hrs by broth dilution assay relative to control; assay type: functional; outline: as §1
Streptococcus pneumoniae [9] = experiment: Antibacterial activity against Streptococcus pneumoniae MTCC 655 after 24 hrs by broth dilution assay; assay type: functional; settings: MTCC 655, 24 h
Outline: (§4)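 Broth dilution per NCCLS in nutrient broth, serial dilutions 1000 to 7.8 µg/mL, DMSO below 4% final. Inoculum approx. 2.5×10⁶ cells/mL, 37 °C with shaking at 150 rpm for 24 h. MIC taken as the lowest concentration with no visible growth. Ciprofloxacin served as positive control.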

Salmonella typhimurium = experiment: Antibacterial activity against Salmonella typhimurium MTCC 3224 after 24 hrs by broth dilution assay; assay type: functional, Salmonella enterica subsp. enterica serovar Typhimurium; settings: Salmonella enterica, MTCC 3224, 24 h; outline: as §4
Escherichia coli [10] = experiment: Antibacterial activity against Escherichia coli ATCC 25922 after 24 hrs by broth dilution assay; assay type: functional; settings: ATCC 25922, 24 h; outline: as §4
[11] = Inhibition of Mycobacterium tuberculosis methionine aminopeptidase 1C using Met-AMC as substrate by Dixon method
Escherichia coli [12] = experiment: Synergistic antibacterial activity against Escherichia coli MRC17 after 18 hrs in presence of ciprofloxacin by checkerboard method; assay type: functional; settings: MRC17, 18 h; outline: as §2
Escherichia coli [13] = experiment: Antibacterial activity against Escherichia coli MRC24 at 512 ug/mL after 24 hrs by broth dilution assay relative to control; assay type: functional; outline: as §1
Escherichia coli [14] = experiment: Antibacterial activity against Escherichia coli MRAE33 at 1024 ug/mL after 24 hrs by broth dilution assay relative to control; assay type: functional; outline: as §1
CHO [15] = experiment: Cytotoxicity against CHO cells at 300 ug/mL after 48 hrs by MTT assay; assay type: cell-based, Cricetulus griseus; settings: chinese hamster
Outline: (§5)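 MTT assay: cells maintained in DMEM with 10% FBS and penicillin/streptomycin at 37 °C, 5% CO2. Seeded at approx. 2×10⁴ cells/well, 24 h before treatment, then exposed to 10 to 400 µg/mL for 48 h at 37 °C. MTT (5 mg/mL stock in PBS) added for 4 h, formazan dissolved in DMSO, A570 read. Triplicate wells; viability given relative to untreated cells.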

Escherichia coli [16] = experiment: Antibacterial activity against Escherichia coli MRA11 after overnight incubation; assay type: functional; outline: as §1
Escherichia coli [17] = experiment: Antibacterial activity against Escherichia coli MRAE44 after overnight incubation; assay type: functional; outline: as §1
Pseudomonas aeruginosa = experiment: Antibacterial activity against Pseudomonas aeruginosa MTCC 2453 after 24 hrs by broth dilution assay; assay type: functional; settings: MTCC 2453, 24 h; outline: as §4
[18] = Cytotoxicity against CHO cells assessed as cell viability at 100 ug/mL after 48 hrs by MTT assay relative to control; assay type: cell-based, Cricetulus griseus; settings: chinese hamster, read-out: Activity; outline: as §5
Escherichia coli [19] = experiment: Synergistic antibacterial activity against Escherichia coli MRAE33 assessed as ciprofloxacin MIC at 16 to 1024 ug/mL after 18 hrs by checkerboard method; assay type: functional; settings: MRAE33, 18 h; outline: as §2
CHO [20] = experiment: Cytotoxicity against CHO cells at 50 ug/mL after 48 hrs by MTT assay; assay type: cell-based, Cricetulus griseus; settings: chinese hamster; outline: as §5
Escherichia coli [21] = experiment: Synergistic antibacterial activity against Escherichia coli MRAE33 after 18 hrs in presence of ciprofloxacin by checkerboard method; assay type: functional; settings: MRAE33, 18 h; outline: as §2
Escherichia coli [22] = experiment: Antibacterial activity against Escherichia coli MRAE32 at 512 ug/mL after 24 hrs by broth dilution assay relative to control; assay type: functional; outline: as §1
Escherichia coli [23] = experiment: Antibacterial activity against Escherichia coli MRAE44 at 1024 ug/mL after 24 hrs by broth dilution assay; assay type: functional, organism-based; outline: as §1
Escherichia coli [24] = experiment: Synergistic antibacterial activity against Escherichia coli MRC17 assessed as fractional inhibitory concentration index after 18 hrs in presence of ciprofloxacin by checkerboard method; assay type: functional
Outline: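 Checkerboard combination against MDR E. coli. Test agent gradient 1024–16 µg/mL crossed with ciprofloxacin 128–2 µg/mL in Mueller-Hinton broth. Wells were inoculated with a 5 × 10⁵ CFU/mL suspension and incubated 18 h at 37 °C. Interaction was expressed as the fractional inhibitory concentration index (FICI).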

Escherichia coli [25] = experiment: Synergistic antibacterial activity against Escherichia coli MRA11 after 18 hrs in presence of ciprofloxacin by checkerboard method; assay type: functional; settings: MRA11, 18 h; outline: as §2
Escherichia coli [26] = experiment: Antibacterial activity against Escherichia coli MRAE33 after overnight incubation; assay type: functional; outline: as §1
[27] = Inhibition of Streptococcus pneumoniae methionine aminopeptidase 1A using Met-AMC as substrate by Dixon method; outline: as §3
Enterococcus faecalis [28] = experiment: Antibacterial activity against Enterococcus faecalis MTCC 439 after 24 hrs by broth dilution assay; assay type: functional; settings: MTCC 439, 24 h; outline: as §4
Streptococcus pneumoniae [29] = experiment: Inhibition of Streptococcus pneumoniae methionine aminopeptidase 1A at 100 uM using Met-AMC as substrate relative to control; outline: as §3
Escherichia coli [30] = experiment: Antibacterial activity against Escherichia coli MRAE26 after overnight incubation; assay type: functional; outline: as §1
Escherichia coli [31] = experiment: Antibacterial activity against Escherichia coli MRAE26 at 1024 ug/mL after 24 hrs by broth dilution assay relative to control; assay type: functional; outline: as §1
Escherichia coli [32] = experiment: Antibacterial activity against Escherichia coli MROB11 after overnight incubation; assay type: functional; outline: as §1
Escherichia coli [33] = experiment: Synergistic antibacterial activity against Escherichia coli MRA11 assessed as fractional inhibitory concentration index after 18 hrs in presence of ciprofloxacin by checkerboard method; assay type: functional; outline: as §2
Escherichia coli [34] = experiment: Antibacterial activity against Escherichia coli MRAE32 after overnight incubation; assay type: functional; outline: as §1
Escherichia coli [35] = experiment: Antibacterial activity against Escherichia coli MRC17 at 512 ug/mL after 24 hrs by broth dilution assay relative to control; assay type: functional; outline: as §1
Homo sapiens = species on record: Homo sapiens; experiment: Inhibition of human methionine aminopeptidase 1B at 100 uM using Met-AMC as substrate relative to control; outline: as §3
Klebsiella pneumoniae = experiment: Antibacterial activity against Klebsiella pneumoniae ATCC 700603 after 24 hrs by broth dilution assay; assay type: functional; settings: Klebsiella pneumoniae, 700603, 24 h; outline: as §4
[36] = Inhibition of human methionine aminopeptidase 1B using Met-AMC as substrate by Dixon method; outline: as §3
Escherichia coli [37] = experiment: Synergistic antibacterial activity against Escherichia coli MRA11 assessed as ciprofloxacin MIC at 16 to 1024 ug/mL after 18 hrs by checkerboard method; assay type: functional; settings: MRA11, 18 h; outline: as §2
[38] = Inhibition of Enterococcus faecalis methionine aminopeptidase 1A using Met-AMC as substrate by Dixon method; outline: as §3

## COC(=O)[C@@H](C)NC(=O)/C(O)=C/C(=O)c1oc2ccc(Br)cc2c1C
[1]
  inhibition: 99.6%
Escherichia coli [2]
  Activity: 87%
Escherichia coli [3]
  ICmax: 512 µg/mL
Escherichia coli [4]
  ICmax: 512 µg/mL
Escherichia coli [4]; Escherichia coli, MRC17
  MIC: 1020 µg/mL (≈ 2500 µM)
Escherichia coli [5]
  fractional inhibitory concentration index (FICI): 1.0156
Enterococcus faecalis [6]
  inhibition: 93.9%
Escherichia coli [7]
  MIC: 64 µg/mL
Escherichia coli [8]
  Activity: 65%
Streptococcus pneumoniae [9]
  MIC: 62.5 µg/mL (≈ 152 µM)
Salmonella typhimurium
  MIC: 500 µg/mL (≈ 1220 µM)
Escherichia coli [10]
  MIC: 62.5 µg/mL (≈ 152 µM)
[11]
  Ki: 17.6 µM
Escherichia coli [12]
  MIC: 1020 µg/mL
Escherichia coli [13]
  Activity: 76%
Escherichia coli [14]
  Activity: 50%
CHO [15]
  Activity: Toxic
Escherichia coli [16]
  ICmax: 512 µg/mL
Escherichia coli [16]; Escherichia coli, MRA11
  MIC: 1020 µg/mL (≈ 2500 µM)
Escherichia coli [17]
  ICmax: 1024 µg/mL
Pseudomonas aeruginosa
  MIC: 125 µg/mL (≈ 305 µM)
[18]
  viability at 48 h, 100 ug/mL: 50%
Escherichia coli [19]
  MIC: 2 µg/mL
CHO [20]
  Activity: Non-Toxic
Escherichia coli [21]
  MIC: 16 µg/mL
Escherichia coli [22]
  Activity: 88%
Escherichia coli [23]
  Activity: Active
Escherichia coli [24]
  fractional inhibitory concentration index (FICI): 1.5
Escherichia coli [25]
  MIC: 1020 µg/mL
Escherichia coli [26]
  ICmax: 512 µg/mL
Escherichia coli [26]; Escherichia coli, MRAE33
  MIC: 1020 µg/mL (≈ 2500 µM)
[27]
  Ki: 8.78 µM
Enterococcus faecalis [28]
  MIC: 31.2 µg/mL (≈ 76.2 µM)
Streptococcus pneumoniae [29]
  inhibition: 97.4%
Escherichia coli [30]
  ICmax: 1024 µg/mL
Escherichia coli [31]
  Activity: 54%
Escherichia coli [32]
  ICmax: 512 µg/mL
Escherichia coli [33]
  fractional inhibitory concentration index (FICI): 2
Escherichia coli [34]
  ICmax: 512 µg/mL
Escherichia coli [35]
  Activity: 60%
Homo sapiens
  inhibition: 89.1%
Klebsiella pneumoniae
  MIC: 500 µg/mL (≈ 1220 µM)
[36]
  Ki: 22.1 µM
Escherichia coli [37]
  MIC: 128 µg/mL
[38]
  Ki: 10.4 µM
